ChEMBL document CHEMBL3425404, “Structure-activity relationship in a purine-scaffold compound series with selectivity for the endoplasmic reticulum Hsp90 paralog Grp94” (J Med Chem, 2015)
Active and inactive are the calls of the source. The rule behind the calls is not given here.

Columns and labels:
[1] = target: Heat shock protein HSP 90-alpha (Homo sapiens, UniProt P07900); test: Displacement of Cy3B-GM from recombinant Hsp90alpha (unknown origin) after 24 hrs by fluorescence polarization assay
Endoplasmin = Endoplasmin (Canis lupus familiaris, UniProt P41148); test: Displacement of Cy3B-GM from recombinant Grp94 (unknown origin) after 24 hrs by fluorescence polarization assay
Chain of Endoplasmin (P41148 whole entry): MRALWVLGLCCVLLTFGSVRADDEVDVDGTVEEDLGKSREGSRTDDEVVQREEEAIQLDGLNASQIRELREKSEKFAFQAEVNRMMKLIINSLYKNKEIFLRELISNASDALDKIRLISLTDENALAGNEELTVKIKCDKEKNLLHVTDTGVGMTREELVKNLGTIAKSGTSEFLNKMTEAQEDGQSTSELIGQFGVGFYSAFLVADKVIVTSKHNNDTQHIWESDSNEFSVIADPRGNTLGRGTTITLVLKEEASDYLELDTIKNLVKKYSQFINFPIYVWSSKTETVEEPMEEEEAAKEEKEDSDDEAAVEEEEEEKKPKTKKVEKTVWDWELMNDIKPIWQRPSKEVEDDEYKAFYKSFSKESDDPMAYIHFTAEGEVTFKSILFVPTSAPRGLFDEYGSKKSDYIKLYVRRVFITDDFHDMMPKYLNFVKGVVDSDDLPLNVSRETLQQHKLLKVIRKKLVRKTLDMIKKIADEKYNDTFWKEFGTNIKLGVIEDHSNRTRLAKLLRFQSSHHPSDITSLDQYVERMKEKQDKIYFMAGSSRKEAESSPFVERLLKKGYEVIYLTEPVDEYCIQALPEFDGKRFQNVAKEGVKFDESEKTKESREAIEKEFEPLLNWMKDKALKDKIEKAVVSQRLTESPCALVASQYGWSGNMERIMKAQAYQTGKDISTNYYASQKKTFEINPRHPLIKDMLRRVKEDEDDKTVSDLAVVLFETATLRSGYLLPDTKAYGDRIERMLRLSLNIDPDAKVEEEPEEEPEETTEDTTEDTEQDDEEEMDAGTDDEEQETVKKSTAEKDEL

[2] = target: Heat shock protein HSP 90-beta (Homo sapiens, UniProt P08238)
Chain of Heat shock protein HSP 90-beta (P08238 whole entry): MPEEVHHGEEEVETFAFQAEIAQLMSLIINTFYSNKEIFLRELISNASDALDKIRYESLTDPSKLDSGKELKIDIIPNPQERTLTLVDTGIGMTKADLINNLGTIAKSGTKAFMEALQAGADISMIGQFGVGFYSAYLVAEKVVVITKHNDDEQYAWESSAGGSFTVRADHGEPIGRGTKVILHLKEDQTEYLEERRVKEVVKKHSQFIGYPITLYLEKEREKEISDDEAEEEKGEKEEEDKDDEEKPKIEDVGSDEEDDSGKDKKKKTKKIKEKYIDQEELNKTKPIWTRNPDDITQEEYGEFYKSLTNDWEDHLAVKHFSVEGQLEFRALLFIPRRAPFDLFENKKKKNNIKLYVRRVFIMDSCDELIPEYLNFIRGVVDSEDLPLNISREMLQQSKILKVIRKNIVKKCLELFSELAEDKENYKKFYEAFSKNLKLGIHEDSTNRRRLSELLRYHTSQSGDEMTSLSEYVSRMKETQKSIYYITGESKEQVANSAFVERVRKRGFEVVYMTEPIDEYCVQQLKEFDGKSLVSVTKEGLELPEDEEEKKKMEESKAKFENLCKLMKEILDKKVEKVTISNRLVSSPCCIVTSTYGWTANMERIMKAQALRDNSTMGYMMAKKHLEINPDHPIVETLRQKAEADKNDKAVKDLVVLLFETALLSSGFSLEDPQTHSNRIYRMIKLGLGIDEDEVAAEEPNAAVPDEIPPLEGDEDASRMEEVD

[3] = target: T1, Heat shock protein 75 kDa, mitochondrial (Homo sapiens, UniProt Q12931); test: Displacement of PU-FITC3 from recombinant TRAP-1 (unknown origin) after 24 hrs by fluorescence polarization assay
T1 sequence (Q12931 whole entry): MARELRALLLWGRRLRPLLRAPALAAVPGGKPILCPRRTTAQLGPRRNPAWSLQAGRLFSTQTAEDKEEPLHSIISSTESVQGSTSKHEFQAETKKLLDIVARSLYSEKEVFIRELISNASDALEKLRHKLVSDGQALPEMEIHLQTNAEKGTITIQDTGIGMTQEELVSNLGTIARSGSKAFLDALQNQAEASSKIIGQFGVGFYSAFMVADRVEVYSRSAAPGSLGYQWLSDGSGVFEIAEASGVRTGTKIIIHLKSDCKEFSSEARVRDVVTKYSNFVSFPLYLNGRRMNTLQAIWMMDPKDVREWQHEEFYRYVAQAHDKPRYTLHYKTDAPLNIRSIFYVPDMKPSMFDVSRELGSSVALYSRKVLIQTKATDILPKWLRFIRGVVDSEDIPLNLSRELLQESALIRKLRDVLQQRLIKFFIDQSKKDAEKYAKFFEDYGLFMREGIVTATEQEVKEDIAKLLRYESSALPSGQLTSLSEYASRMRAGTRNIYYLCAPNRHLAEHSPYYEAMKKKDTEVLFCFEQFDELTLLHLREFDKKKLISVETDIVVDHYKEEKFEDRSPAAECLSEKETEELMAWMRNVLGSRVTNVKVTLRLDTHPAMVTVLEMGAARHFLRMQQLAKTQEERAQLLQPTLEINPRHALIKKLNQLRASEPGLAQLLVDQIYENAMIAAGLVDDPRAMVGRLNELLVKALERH

Homo sapiens = species on record: Homo sapiens; test: Selectivity ratio of IC50 for recombinant Grp94 (unknown origin) to IC50 for recombinant Hsp90alpha (unknown origin)
[4] = Cytotoxicity against human SKBR3 cells assessed as cell viability at 100 uM after 72 hrs by CellTiter-Glo assay; type: cell-based; conditions: sk-br-3, 72 h
In short: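 SKBr3 cells were grown in McCoy's 5A with 10% FBS and Pen/Strep at 37 °C. They were exposed 72 h to vehicle or compound in quadruplicate wells. Viability was read by CellTiter-Glo luminescence (ATP content), with mean ± error, n = 4.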

[5] = target: Heat shock protein HSP90 (Homo sapiens) (UniProt P07900+P08238); test: Inhibition of HSP90 in human SKBR3 cells assessed as induction of HSP70 activity at 100 uM after 24 hrs by Western blot analysis; type: cell-based; conditions: SK-BR-3
In short: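 SKBr3 cells (McCoy's 5A, 10% FBS, 1% Pen/Strep, 37 °C, CO2) treated 24 h with DMSO vehicle or compound. Cells lysed in RIPA with protease inhibitors; protein measured by BCA. Lysate (5−50 μg) run on SDS−PAGE, blotted to nitrocellulose, probed for Hsp70 (1:2500) and β-actin. HRP secondary, ECL detection, densitometry; triplicate experiments.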

[6] = target: MAP kinase-interacting serine/threonine-protein kinase 2 (Homo sapiens) (UniProt Q9HBH9); test: Inhibition of human MKNK2 at 10 uM after 1 hr by qPCR analysis relative to control
Chain of MAP kinase-interacting serine/threonine-protein kinase 2 (Homo sapiens) (Q9HBH9 whole entry, looked up): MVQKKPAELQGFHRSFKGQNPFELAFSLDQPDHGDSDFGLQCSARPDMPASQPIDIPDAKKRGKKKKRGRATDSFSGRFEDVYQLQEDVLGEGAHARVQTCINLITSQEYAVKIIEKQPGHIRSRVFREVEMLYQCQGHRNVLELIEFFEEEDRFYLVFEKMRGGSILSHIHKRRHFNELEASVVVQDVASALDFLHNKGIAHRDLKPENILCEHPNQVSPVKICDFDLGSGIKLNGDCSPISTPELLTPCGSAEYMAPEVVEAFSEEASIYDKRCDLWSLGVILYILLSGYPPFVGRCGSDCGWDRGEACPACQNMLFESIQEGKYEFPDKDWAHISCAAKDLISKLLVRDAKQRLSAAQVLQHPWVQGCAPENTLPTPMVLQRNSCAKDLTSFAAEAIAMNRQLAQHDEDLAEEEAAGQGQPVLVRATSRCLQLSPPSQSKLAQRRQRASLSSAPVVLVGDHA
In short: (§1)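 Compound tested at 10 μM in a scanEDGE 97 active-site competition binding panel. Incubation was 1 h at room temperature, then washing and elution with non-biotinylated ligand. Bead-bound kinase was quantified by qPCR; values are % inhibition.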

[7] = target: Rho-associated protein kinase 2 (Homo sapiens) (UniProt O75116); test: Inhibition of human ROCK2 at 10 uM after 1 hr by qPCR analysis relative to control; in short: as §1
Chain of Rho-associated protein kinase 2 (Homo sapiens) (O75116 whole entry, looked up): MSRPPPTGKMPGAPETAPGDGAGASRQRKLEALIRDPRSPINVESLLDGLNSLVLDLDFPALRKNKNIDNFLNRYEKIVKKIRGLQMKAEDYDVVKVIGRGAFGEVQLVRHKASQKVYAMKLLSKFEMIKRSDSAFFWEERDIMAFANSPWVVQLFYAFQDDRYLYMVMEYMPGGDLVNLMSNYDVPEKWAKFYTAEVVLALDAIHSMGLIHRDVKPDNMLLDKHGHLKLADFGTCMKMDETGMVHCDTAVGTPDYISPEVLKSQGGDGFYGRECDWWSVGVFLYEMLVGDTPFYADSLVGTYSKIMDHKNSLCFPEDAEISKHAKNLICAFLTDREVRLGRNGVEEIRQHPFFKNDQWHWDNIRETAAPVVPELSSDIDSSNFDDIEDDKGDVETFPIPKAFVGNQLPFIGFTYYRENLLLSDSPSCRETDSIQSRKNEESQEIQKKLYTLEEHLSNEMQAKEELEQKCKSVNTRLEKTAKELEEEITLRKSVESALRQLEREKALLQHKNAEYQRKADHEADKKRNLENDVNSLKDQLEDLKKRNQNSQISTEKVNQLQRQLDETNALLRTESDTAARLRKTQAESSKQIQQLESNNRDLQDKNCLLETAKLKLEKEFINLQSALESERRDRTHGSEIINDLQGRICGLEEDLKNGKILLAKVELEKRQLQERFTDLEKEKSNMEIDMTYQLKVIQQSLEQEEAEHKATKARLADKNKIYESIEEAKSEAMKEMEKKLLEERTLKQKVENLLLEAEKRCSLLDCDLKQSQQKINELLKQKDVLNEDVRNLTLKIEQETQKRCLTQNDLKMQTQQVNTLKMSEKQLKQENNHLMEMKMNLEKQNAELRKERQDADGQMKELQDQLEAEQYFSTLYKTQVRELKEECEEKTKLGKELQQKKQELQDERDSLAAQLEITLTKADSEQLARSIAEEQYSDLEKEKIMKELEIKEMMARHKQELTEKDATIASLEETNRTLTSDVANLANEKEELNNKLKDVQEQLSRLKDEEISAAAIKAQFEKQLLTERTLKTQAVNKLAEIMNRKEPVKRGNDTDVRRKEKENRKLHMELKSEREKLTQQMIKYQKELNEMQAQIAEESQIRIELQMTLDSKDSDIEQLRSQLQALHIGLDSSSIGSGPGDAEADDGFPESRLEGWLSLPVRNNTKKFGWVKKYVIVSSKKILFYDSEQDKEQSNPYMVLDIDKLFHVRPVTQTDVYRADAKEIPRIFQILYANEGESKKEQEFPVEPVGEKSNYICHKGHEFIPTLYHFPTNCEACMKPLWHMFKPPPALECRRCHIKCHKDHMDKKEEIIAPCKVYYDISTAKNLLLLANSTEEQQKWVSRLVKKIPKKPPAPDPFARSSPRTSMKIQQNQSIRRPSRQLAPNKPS

Row | Structure (SMILES) | IC50 [1] [µM] | IC50 (Endoplasmin) [µM] | other results
1 | CC(C)NCCCn1c(Sc2cc3c(cc2N(C)C)OCO3)nc2c(N)ncnc21 | 0.1 | 0.265 | –
2 | C#CCCCn1c(Sc2ccc(OC)cc2OC)nc2c(N)ncnc21 | > 50 | 34.5 | IC50 [2]: > 50 µM
3 | C#CCCCn1c(C(=O)c2ccc(Cl)cc2Cl)nc2c(N)ncnc21 | > 100 | 0.34 | IC50 [3]: 4.98 µM
4 | C#CCCCn1c(Sc2cc(Cl)nc(Cl)c2)nc2c(N)ncnc21 | 8.3 | 1.9 | IC50 [3]: 9.6 µM
5 | C#CCC(CC)n1c(Sc2ccc(Cl)cc2Cl)nc2c(N)ncnc21 (stereo not drawn) | > 50 | 0.92 | IC50 [3]: > 50 µM
6 | CC(C)NCCCn1c(Sc2cc(Cl)cc(Cl)c2)nc2c(N)nccc21 | – | 1.08 | IC50 [3]: 7.2 µM
7 | C#CCCCn1c(Oc2ccc(Cl)cc2Cl)nc2c(N)ncnc21 | > 100 | 0.5 | –
8 | C#CCC(C)n1c(Sc2cc(Cl)cc(Cl)c2)nc2c(N)ncnc21 (stereo not drawn) | > 50 | 5.8 | –
9 | CC(C)NCCCn1c(Sc2cc3c(cc2I)OCO3)nc2c(N)nccc21 | 0.028 | 0.101 | Ratio IC50 (Homo sapiens): 4
10 | C#CCCCn1c(Sc2ccc(Br)cc2Cl)nc2c(N)ncnc21 | > 50 | 0.39 | –
11 | C#CCCCCn1c(Sc2cc(Cl)cc(Cl)c2)nc2c(N)ncnc21 | > 50 | 0.665 | –
12 | C#CCCCn1c(Sc2ccc(Cl)c(Cl)c2Cl)nc2c(N)ncnc21 | 16 | 0.43 | IC50 [2]: 39.5 µM; IC50 [3]: 3.6 µM
13 | CCCC(C)n1c(Sc2ccc(Cl)cc2Cl)nc2c(N)ncnc21 (stereo not drawn) | > 100 | 2.48 | IC50 [3]: > 50 µM
14 | C#CCC(C)n1c(Sc2ccc(Cl)cc2Cl)nc2c(N)ncnc21 (stereo not drawn) | > 50 | 5 | –
15 | Nc1ncnc2c1nc(Sc1cc(Cl)cc(Cl)c1)n2CCC(F)(F)F | – | 0.56 | –
16 | C#CCCCn1c(Sc2cc(Br)cc(Br)c2)nc2c(N)ncnc21 | > 50 | 0.29 | –
17 | C#CCCCn1c(S(=O)(=O)c2ccc(Cl)cc2Cl)nc2c(N)ncnc21 | – | 4.7 | –
18 | C#CCCCn1c(Sc2ccc(OC)cc2)nc2c(N)ncnc21 | – | 1.13 | –
19 | Cc1ccc(Sc2nc3c(N)ncn(CCCNC(C)C)c-3n2)c(C)c1 | – | > 25 | –
20 | CCCC(C)n1c(Sc2cc(Cl)cc(Cl)c2)nc2c(N)ncnc21 (stereo not drawn) | > 50 | 14.3 | –
21 | Nc1ncnc2c1nc(Sc1cc(Cl)cc(Cl)c1)n2CCc1ccccc1 | > 50 | > 2.5 | –
22 | C#CCC(CC)n1c(Sc2cc(Cl)cc(Cl)c2)nc2c(N)ncnc21 (stereo not drawn) | > 100 | > 5 | –
23 | C#CCCCn1c(Sc2cc(Cl)c(Cl)cc2Cl)nc2c(N)ncnc21 | – | 0.17 | –
24 | C#CCCn1c(Sc2ccc(Cl)cc2Cl)nc2c(N)ncnc21 | > 50 | 0.39 | IC50 [3]: 7.23 µM

Row | Structure (SMILES) | IC50 [1] [µM] | IC50 (Endoplasmin) [µM] | other results
25 | C#CCCCn1c(Sc2ccccc2OC(F)(F)F)nc2c(N)ncnc21 | – | 1.4 | –
26 | C#CCCCn1c(Sc2ccccc2CO)nc2c(N)ncnc21 | – | 29.4 | –
27 | C#CCCCn1c(Sc2ccccc2Cl)nc2c(N)ncnc21 | – | 0.35 | –
28 | C#CCCCn1c(Sc2ccccc2OC)nc2c(N)ncnc21 | > 100 | 6.2 | IC50 [2]: > 100 µM
29 | Nc1ncnc2c1nc(Sc1cc(Cl)cc(Cl)c1)n2CCCCCC(F)(F)F | > 50 | 1.65 | –
30 | C#CCCn1c(Sc2cc(Cl)cc(Cl)c2)nc2c(N)ncnc21 | > 50 | 0.287 | –
31 | C#CCCCn1c(Sc2cc(Cl)cc(Br)c2)nc2c(N)ncnc21 | > 100 | 0.24 | IC50 [2]: > 100 µM
32 | Nc1ncnc2c1nc(Sc1cc(Cl)cc(Cl)c1)n2CCCCC(F)(F)F | – | 2.74 | –
33 | C#CCCCn1c(Sc2cc(Cl)ccc2Cl)nc2c(N)ncnc21 | – | 0.53 | –
34 | C#CCCCn1c([S+]([O-])c2ccc(Cl)cc2Cl)nc2c(N)ncnc21 (stereo not drawn) | 24.9 | 5.4 | –
35 | COC(=O)c1c(O)cc(O)c(Cl)c1CCc1nccn1Cc1ccccc1 | – | – | Activity [4]: Toxic; inhibition [5]: Active
36 | C#CCCCn1c(Sc2cc(Cl)cc(Cl)c2)nc2c(N)ncnc21 | > 500 | 0.26 | IC50 [2]: > 500 µM; IC50 [3]: 83.6 µM
37 | C#CCCCn1c(Sc2cc(C)cc(C)c2)nc2c(N)ncnc21 | – | 11.5 | –
38 | CC(C)NCCCn1c(Sc2ccc(Cl)cc2Cl)nc2c(N)nccc21 | > 50 | 3.44 | IC50 [3]: 14.1 µM
39 | C#CCCCn1c(Sc2c(C)cc(C)cc2C)nc2c(N)ncnc21 | > 500 | 2.1 | IC50 [2]: > 500 µM
40 | C#CCCCn1c(Sc2ccc(Cl)cc2Cl)nc2c(N)ncnc21 | – | 0.12 | inhibition [6]: 34%; inhibition [7]: 32%
41 | C#CCCCn1c(Cc2ccc(Cl)cc2Cl)nc2c(N)ncnc21 | > 100 | 0.7 | –
42 | CC#CCn1c(Sc2cc(Cl)cc(Cl)c2)nc2c(N)ncnc21 | – | 5.1 | –
43 | CCCCn1c(Sc2cc(Cl)cc(Cl)c2)nc2c(N)ncnc21 | > 50 | – | –
44 | C#CCCCn1c(Sc2cc(C(F)(F)F)ccc2Cl)nc2c(N)ncnc21 | > 100 | 0.5 | IC50 [2]: > 100 µM
45 | C#CCCCn1c(Sc2ccc(Cl)cc2)nc2c(N)ncnc21 | – | 1.5 | –
46 | C#CCCCn1c(Sc2ccc(Cl)c(Cl)c2)nc2c(N)ncnc21 | 1.96 | 0.695 | –
47 | Nc1ncnc2c1nc(Sc1cc(Cl)cc(Cl)c1)n2Cc1ccccc1 | > 50 | > 5 | –
48 | Nc1ncnc2c1nc(Sc1cc(Cl)cc(Cl)c1)n2CCCC(F)(F)F | – | 0.502 | –
